Results reported in ChEMBL document CHEMBL1142212, “Length effects in antimicrobial peptides of the (RW)n series” (Antimicrob Agents Chemother, 2007).
Converted amounts (≈) assume the structure as drawn. Peptide text beside a SMILES is read from it.

Legend:
Erythrocyte = experiment: Hemolytic activity in sheep red blood cells; type: functional, Ovis aries
In short: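 Fresh sheep erythrocyte suspension was incubated with peptide in PBS pH 7.2 at 37°C for 30 min, then centrifuged at 3,000 rpm for 10 min. Supernatant was diluted 40-fold in water and read at OD540. Buffer gave 0% and 1% Triton-X gave 100% hemolysis. HD50 is the concentration giving 50% hemolysis, taken from dose-response curves.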

Escherichia coli [1] = experiment: Growth inhibition of Escherichia coli D31
Staphylococcus aureus [2] = experiment: Antimicrobial activity against Staphylococcus aureus ATCC BAA44 after 18 hrs
Staphylococcus aureus [3] = experiment: Growth inhibition of Staphylococcus aureus ATCC BAA44
Escherichia coli [4] = experiment: Antimicrobial activity against Escherichia coli D31 after 18 hrs; settings: D31, 18 h

SMILES | HD50 (Erythrocyte) | IC50 (Escherichia coli [1]) | MBC50 (Staphylococcus aureus [2]) | IC50 (Staphylococcus aureus [3]) | MBC50 (Escherichia coli [4])
N=C(N)NCCC[C@H](NC(=O)[C@H](Cc1c[nH]c2ccccc12)NC(=O)[C@H](CCCNC(=N)N)NC(=O)[C@H](Cc1c[nH]c2ccccc12)NC(=O)[C@H](CCCNC(=N)N)NC(=O)[C@H](Cc1c[nH]c2ccccc12)NC(=O)[C@H](CCCNC(=N)N)NC(=O)[C@H](Cc1c[nH]c2ccccc12)NC(=O)[C@@H](N)CCCNC(=N)N)C(=O)N[C@@H](Cc1c[nH]c2ccccc12)C(N)=O | 76 µM | 6.2 µM | 6.9 µM (≈ 11.9 µg/mL) | 3.6 µM | 7.2 µM (≈ 12.4 µg/mL)
N=C(N)NCCC[C@H](N)C(=O)N[C@@H](Cc1c[nH]c2ccccc12)C(N)=O (H-Arg-Trp-NH2) | 8900 µM | 4300 µM | 2300 µM (≈ 827 µg/mL) | 2100 µM | 4700 µM (≈ 1690 µg/mL)
N=C(N)NCCC[C@H](NC(=O)[C@H](Cc1c[nH]c2ccccc12)NC(=O)[C@@H](N)CCCNC(=N)N)C(=O)N[C@@H](Cc1c[nH]c2ccccc12)C(N)=O (H-RWRW-NH2) | 3700 µM | 730 µM | 620 µM (≈ 435 µg/mL) | 210 µM | 990 µM (≈ 695 µg/mL)
N=C(N)NCCC[C@H](NC(=O)[C@H](Cc1c[nH]c2ccccc12)NC(=O)[C@H](CCCNC(=N)N)NC(=O)[C@H](Cc1c[nH]c2ccccc12)NC(=O)[C@@H](N)CCCNC(=N)N)C(=O)N[C@@H](Cc1c[nH]c2ccccc12)C(N)=O (H-RWRWRW-NH2) | 210 µM | 16 µM | 15 µM (≈ 15.7 µg/mL) | 8 µM | 29 µM (≈ 30.3 µg/mL)
N=C(N)NCCC[C@H](NC(=O)[C@H](Cc1c[nH]c2ccccc12)NC(=O)[C@H](CCCNC(=N)N)NC(=O)[C@H](Cc1c[nH]c2ccccc12)NC(=O)[C@H](CCCNC(=N)N)NC(=O)[C@H](Cc1c[nH]c2ccccc12)NC(=O)[C@@H](N)CCCNC(=N)N)C(=O)N[C@@H](Cc1c[nH]c2ccccc12)C(N)=O (H-RWRWRWRW-NH2) | 100 µM | 9.6 µM | 12 µM (≈ 16.6 µg/mL) | 5.1 µM | 14 µM (≈ 19.4 µg/mL)
